Source: PubChem
This is a sample that favours compounds with a hit; in the whole collection about 4.6% have one here.
CHO parental Ca: counter-screen for OX1R antagonists: effect in parental CHO cells; parental CHO-K1, ATP-induced calcium, Fluo-8 fluorescence; inhibition, % at 5.6 µM; 330,000 compounds, 0.63% hits; AID 463079;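 active means inhibition above that plate's mean sample inhibition plus 3 SD, cut at about 26% in these data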;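 further: 0% = ATP-challenged DMSO wells and 100% = DMSO wells without ATP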
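Material – parental CHO cells · Reagent – ATP stimulus · Compound – single nominal dose of 5.6 µM per compound · Detection – Fluo-8 fluorescence · Read-out basis – percent inhibition of calcium signal · Controls – ATP-challenged DMSO wells low, unchallenged DMSO wells high · Repeats – no replicates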
OX1R antag-1: human HCRTR1 antagonism. 330,000 compounds, 0.43% hits. CHO/OX1R cells, Fluo-8 calcium fluorescence, orexin A. inhibition, % at 5 µM. O43613;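 active means inhibition above its plate's threshold, mean inhibition of all tested compounds on the plate plus 3 SD, cut at about 37% in these data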;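 further: 0% = orexin A challenge wells and 100% = SB-334867-A antagonist wells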
Target sequence (O43613 whole entry, looked up): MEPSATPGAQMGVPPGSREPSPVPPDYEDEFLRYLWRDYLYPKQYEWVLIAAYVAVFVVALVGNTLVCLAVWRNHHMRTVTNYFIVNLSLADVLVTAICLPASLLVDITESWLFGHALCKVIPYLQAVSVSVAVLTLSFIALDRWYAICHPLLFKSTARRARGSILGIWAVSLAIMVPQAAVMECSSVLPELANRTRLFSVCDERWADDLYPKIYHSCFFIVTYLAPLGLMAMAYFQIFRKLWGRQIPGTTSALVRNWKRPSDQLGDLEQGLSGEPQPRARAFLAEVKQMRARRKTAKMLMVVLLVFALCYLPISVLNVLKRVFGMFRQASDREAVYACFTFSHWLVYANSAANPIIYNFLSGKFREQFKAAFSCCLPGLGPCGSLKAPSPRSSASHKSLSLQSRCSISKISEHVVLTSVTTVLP
GPR7 antagonist: antagonists of human GPR7 (neuropeptides B/W receptor 1) | GPR7-expressing cells, fluorescence antagonist assay | inhibition, % at 4.4 µM | 290,000 compounds, 1.1% hits; in the data active means inhibition above about 16%, passing the limit was not always enough;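 further: cells stimulated with the agonist NPW; 0% = agonist with vehicle and 100% = vehicle without agonist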
TAAR1 agonist: agonists of human TAAR1; CHO RD-HGA16 TAAR1, Fluo-8 calcium fluorescence; vehicle wells 0%, saturating PEA agonist 100%; AID 624467; activation, % at 3 µM; Q96RJ0; 360,000 compounds, 0.99% hits;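 active means activation above the mean activation of all test compounds in the run plus 3 SD, cut at about 38% in these data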
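Assay system – CHO-derived RD-HGA16 cells with stable Gα16 and human TAAR1 · Compound dosing – one-point dosing at 3 µM (nominal) · Incubation – 17-24 h seeding, 75 min 37 °C dye, 30 min RT · Measured by – kinetic Fluo-8 calcium fluorescence · Control set – DMSO vehicle as 0%, PEA at EC100 as 100% · Repeats – single well for each compound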
OX1R antag-2: OX1R (human) antagonism; AID 485270; 330,000 compounds, 1.8% hits; OX1R-expressing cells, FRET antagonist read-out; inhibition, % at 6.6 µM; in the data active means inhibition mostly above about 38%, no sharp cut-off; inactive means mostly below about 40%;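 further: 0% = agonist challenge alone and 100% = reference antagonist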
TAAR1 antag: antagonists of human TAAR1. inhibition, % at 3 µM. AID 624466. 360,000 compounds, 1.5% hits. CHO RD-HGA16 TAAR1, Fluo-8 calcium fluorescence, antagonist;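 active means inhibition above a per-plate cutoff, the mean inhibition of test compounds on that plate plus 3 SD, cut at about 49% in these data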;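 further: 0% = DMSO plus EC80 beta-PEA response and 100% = DMSO alone without agonist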
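System: CHO RD-HGA16 cells bearing hTAAR1. Reagent: EC80 β-phenethylamine stimulus. Schedule: seeding 17-24 h prior, 75-min 37 °C, 30-min RT dye loading. Signal: Fluo-8 intracellular calcium dye fluorescence, real-time kinetic reads. Read-out: % inhibition from peak post-agonist over basal fluorescence ratio. Benchmarks: vehicle wells and EC80 agonist wells. Replicates: n of 1.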
* = called active by the depositor.

`COc1cccc(-c2cc(C(=O)N3CCN(c4ncccn4)CC3)c3ccccc3n2)c1` gave CHO parental Ca -11.6, OX1R antag-1 -18.5, GPR7 antagonist -1.8, TAAR1 agonist 15.5, OX1R antag-2 8.2 and TAAR1 antag 55.9*.
For CN(C)C(=O)c1noc2cc([N+](=O)[O-])ccc12 the results were CHO parental Ca 1.6, OX1R antag-1 -4.8, GPR7 antagonist -3.4, TAAR1 agonist 4.9, OX1R antag-2 52.4* and TAAR1 antag 5.0.
O=C(CN1CCCCCC1)Nc1cc([N+](=O)[O-])ccc1Cl was read as CHO parental Ca 3.9, OX1R antag-1 5.1, GPR7 antagonist -5.2, TAAR1 agonist 2.4, OX1R antag-2 62.5* and TAAR1 antag 2.3.
Screening COc1cc2c(cc1OC)CN(c1ccc(-c3ccccc3OC)nn1)CC2 returned CHO parental Ca -5.5, OX1R antag-1 -18.7, GPR7 antagonist -14.5 and OX1R antag-2 34.5.
For CC(=O)Nc1ccc(S(=O)(=O)NC2=C(N3CCN(Cc4ccccc4)CC3)C(=O)c3ccccc3C2=O)cc1 the results were CHO parental Ca -16.7, OX1R antag-1 -17.9, GPR7 antagonist 0.8, TAAR1 agonist 10.0, OX1R antag-2 33.8 and TAAR1 antag 36.6.
For Cc1cccc(C(=O)NCC(=O)N(C)Cc2nc3ccccc3c(=O)[nH]2)c1 the results were CHO parental Ca -9.2, OX1R antag-1 4.2, TAAR1 agonist 5.4, OX1R antag-2 1.9 and TAAR1 antag 7.3.
CC(=O)Nc1ccc(S(=O)(=O)N(C)CC(=O)Nc2ccc(Br)cc2F)cc1 was read as CHO parental Ca 67.5*, OX1R antag-1 -17.9, TAAR1 agonist 5.1, OX1R antag-2 20.2 and TAAR1 antag 9.9.
For CSc1cccc(NC(=O)CN(C)S(=O)(=O)c2ccc(C)cc2)c1 the results were CHO parental Ca 30.4, OX1R antag-1 51.2*, GPR7 antagonist 0.9, TAAR1 agonist 6.1, OX1R antag-2 78.2* and TAAR1 antag 12.1.
CC(=O)c1ccc(N(CC(=O)NC2CCS(=O)(=O)C2)S(=O)(=O)c2ccc(Cl)cc2)cc1 (centres undefined) was read as CHO parental Ca -12.9, OX1R antag-1 -9.4, TAAR1 agonist 1.6, OX1R antag-2 -4.5 and TAAR1 antag -1.4.
COc1ccc(-c2cc(C(=O)OC3CCOC3=O)c3ccccc3n2)cc1 (centres undefined) was read as CHO parental Ca -11.9, OX1R antag-1 9.1, GPR7 antagonist 2.1, TAAR1 agonist 5.4, OX1R antag-2 53.0* and TAAR1 antag 53.4*.
Cc1ccc(C)c(OCC(=O)N/N=C/c2ccc(N3CCOCC3)cc2)c1 was read as TAAR1 agonist 2.4 and TAAR1 antag 8.6.
For COc1cccc(C(=O)C[n+]2cccc3cc(OC)ccc32)c1 the results were CHO parental Ca -13.2, OX1R antag-1 -17.0, TAAR1 agonist 4.0, OX1R antag-2 34.0* and TAAR1 antag -10.9.
`O=C(O)c1cc2nccc(-c3ccc(F)cc3)n2n1` gave CHO parental Ca 1.9, OX1R antag-1 -16.6, GPR7 antagonist -4.3, TAAR1 agonist 4.7, OX1R antag-2 43.2* and TAAR1 antag 2.3.
`CCc1ccc[n+](-c2[nH]c(=O)sc2/C=N/N=C(\[O-])c2ccncc2)c1` gave CHO parental Ca -6.7, OX1R antag-1 -14.3, GPR7 antagonist -4.9, TAAR1 agonist 0.1, OX1R antag-2 40.0* and TAAR1 antag 0.1.
`Cc1ccc(NC(=O)CN2C(=O)NC3(CCCc4ccccc43)C2=O)c([N+](=O)[O-])c1` (centres undefined) gave CHO parental Ca -0.8, OX1R antag-1 -6.2, GPR7 antagonist 9.0, TAAR1 agonist 6.5, OX1R antag-2 54.1* and TAAR1 antag -13.1.
For O=C(Nc1ccccc1-c1nc2ccccc2o1)c1ccc2c(c1)OCCO2 the results were GPR7 antagonist -1.6.
Screening COC(=O)C[C@@H]1C[C@H]2c3cc(NS(C)(=O)=O)ccc3O[C@H]2[C@H](CO)O1 returned TAAR1 agonist -0.1 and TAAR1 antag -5.9.
Screening Cc1cc(SCC(=O)N(C)C2CCCCC2)nc2ccccc12 returned CHO parental Ca -14.2, OX1R antag-1 -2.9, TAAR1 agonist 23.4, OX1R antag-2 35.9* and TAAR1 antag 11.2.
For CCOc1ccc(CCNC(=O)CS(=O)Cc2nc(-c3ccc(OC)cc3)oc2C)cc1OCC (centres undefined) the results were CHO parental Ca -24.4, OX1R antag-1 3.4, GPR7 antagonist -16.7, TAAR1 agonist -0.6, OX1R antag-2 49.7* and TAAR1 antag -1.2.
For CCOCC(=O)Nc1c(C(=O)N2CCN(c3ncccn3)CC2)oc2ccccc12 the results were CHO parental Ca -2.0, OX1R antag-1 -13.6, GPR7 antagonist -3.1, TAAR1 agonist 6.4, OX1R antag-2 4.8 and TAAR1 antag 20.2.
CN1CCN(C(c2cccnc2)c2ccc3cccnc3c2O)CC1 (centres undefined) was read as CHO parental Ca -29.7, OX1R antag-1 -10.4, GPR7 antagonist -6.1 and OX1R antag-2 -3.6.
Screening CCOC(=O)C1=C(COC(=O)/C=C/c2cccc(Cl)c2)NC(=O)NC1C (centres undefined) returned CHO parental Ca -20.1, OX1R antag-1 -23.0, TAAR1 agonist 12.5, OX1R antag-2 15.2 and TAAR1 antag 27.9.
OC[C@@H]1CN(Cc2ccc(Cl)cc2)C[C@H](n2cnc3c(Nc4ccccc4)ncnc32)O1 was read as TAAR1 agonist 8.2 and TAAR1 antag 29.1.
For Cc1cc(C(=O)OCC(=O)N2CCC(c3ccccc3)=N2)ccc1[N+](=O)[O-] the results were CHO parental Ca -10.3, OX1R antag-1 -9.7, TAAR1 agonist 1.9, OX1R antag-2 8.0 and TAAR1 antag 11.6.
N#Cc1c(N)[nH]c(C(=O)c2ccccc2)c1-c1ccc(Cl)cc1 was read as TAAR1 agonist 9.3 and TAAR1 antag -21.4.
`O=C(CCSc1nc2ccccc2s1)N/N=C/c1c(O)ccc2ccccc12` gave CHO parental Ca 5.9, OX1R antag-1 9.1, GPR7 antagonist -0.9, TAAR1 agonist 3.2, OX1R antag-2 60.9* and TAAR1 antag 28.3.
